pIC50, pKi: −log10 of the molar value. The source made the active and inactive calls. The calls are words filed in the database; no cut-off is given here.
Key:
[1] = target: T1, C-C chemokine receptor type 2 (Homo sapiens, UniProt P41597); experiment: Displacement of [3H]-CCR2-RA-[R] from human CCR2 expressed in human U2OS cells incubated for 2 hrs by scintillation spectrometric method; assay type: cell-based; settings: for pKi: read-out: Ki; for Ki: read-out: pKi (converted)
Target sequence in this assay (P41597 whole entry): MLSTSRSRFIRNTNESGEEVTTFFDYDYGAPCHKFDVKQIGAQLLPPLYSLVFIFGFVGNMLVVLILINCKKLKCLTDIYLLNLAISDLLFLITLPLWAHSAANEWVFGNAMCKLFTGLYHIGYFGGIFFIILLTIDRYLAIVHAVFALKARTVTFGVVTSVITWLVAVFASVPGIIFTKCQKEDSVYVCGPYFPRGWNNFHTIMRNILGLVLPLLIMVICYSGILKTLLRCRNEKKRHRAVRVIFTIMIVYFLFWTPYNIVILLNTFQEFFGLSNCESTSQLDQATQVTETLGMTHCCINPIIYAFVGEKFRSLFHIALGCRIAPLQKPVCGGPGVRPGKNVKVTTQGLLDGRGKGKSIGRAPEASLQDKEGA

[2] = target: T2, C-C chemokine receptor type 5 (Homo sapiens, UniProt P51681); experiment: Antagonist activity at human TEV cleavage site-linked CCR5 expressed in human U2OS cells harboring beta-lactamase reporter gene assessed as inhibition of CCL3-induced beta-arrestin recruitment at 1 uM incubated for 30 mins followed by CCL3 stimulation and measured after 16 hrs by Tango assay relative to control; assay type: cell-based
Target sequence in this assay (P51681 whole entry, looked up): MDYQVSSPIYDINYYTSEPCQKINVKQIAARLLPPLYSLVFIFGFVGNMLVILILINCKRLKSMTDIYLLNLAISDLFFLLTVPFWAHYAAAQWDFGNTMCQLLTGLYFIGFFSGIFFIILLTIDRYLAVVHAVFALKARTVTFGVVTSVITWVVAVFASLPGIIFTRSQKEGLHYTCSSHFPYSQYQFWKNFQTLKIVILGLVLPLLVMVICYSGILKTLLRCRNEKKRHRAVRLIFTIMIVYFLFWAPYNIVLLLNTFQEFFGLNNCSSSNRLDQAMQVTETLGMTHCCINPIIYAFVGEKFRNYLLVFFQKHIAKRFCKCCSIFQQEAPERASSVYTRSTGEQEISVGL

[3] = target: T2, C-C chemokine receptor type 5; experiment: Antagonist activity at human TEV cleavage site-linked CCR5 expressed in human U2OS cells harboring beta-lactamase reporter gene assessed as inhibition of CCL3-induced beta-arrestin recruitment incubated for 30 mins followed by CCL3 stimulation and measured after 16 hrs by Tango assay; assay type: cell-based; settings: for IC50: read-out: pIC50 (converted); for pIC50: read-out: IC50
Target sequence in this assay (P51681 whole entry): as the sequence (P51681 whole entry, looked up) above

[4] = target: T1, C-C chemokine receptor type 2; experiment: Antagonist activity at human TEV cleavage site-linked CCR2b expressed in human U2OS cells harboring beta-lactamase reporter gene assessed as inhibition of CCL2-induced beta-arrestin recruitment incubated for 30 mins followed by CCL2 stimulation and measured after 16 hrs by Tango assay; assay type: cell-based
Procedure, shortened: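 Tango CCR2b-bla U2OS cells: 10 000 cells/well in FreeStyle medium, 30 min preincubation at room temperature with increasing antagonist concentrations (DMSO ≤0.5%), then 16 h with CCL2 at EC80 (5 nM), 37 °C, 5% CO2. LiveBLAzer-FRET B/G substrate 2 h at room temperature; 460/535 nm emission ratio at 400 nm excitation. IC50 by nonlinear regression.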
Target sequence in this assay (P41597 whole entry): as the sequence (P41597 whole entry) above

[5] = organism: Homo sapiens; experiment: Selectivity ratio of IC50 for human TEV cleavage site-linked CCR5 expressed in human U2OS cells to IC50 for human TEV cleavage site-linked CCR2b expressed in human U2OS cells; assay type: cell-based
[6] = target: T1, C-C chemokine receptor type 2; experiment: Non-competitive insurmountable antagonist activity at human CCR2 expressed in human U2OS cell membranes assessed as Emax for CCL2-stimulated [35S]GTPgammaS binding at 10 nM preincubated for 30 mins followed by [35S]GTPgammaS addition and measured after 90 mins (reference value: 107 +/- 2%); assay type: functional
Target sequence in this assay (P41597 whole entry, looked up): as the sequence (P41597 whole entry) above

[7] = target: T1, C-C chemokine receptor type 2; experiment: Non-competitive insurmountable antagonist activity at human CCR2 expressed in human U2OS cell membranes assessed as Emax for CCL2-stimulated [35S]GTPgammaS binding at 1 nM preincubated for 30 mins followed by [35S]GTPgammaS addition and measured after 90 mins (reference value: 107 +/- 2%); assay type: functional
Target sequence in this assay (P41597 whole entry, looked up): as the sequence (P41597 whole entry) above

[8] = target: T1, C-C chemokine receptor type 2; experiment: Non-competitive insurmountable antagonist activity at human CCR2 expressed in human U2OS cell membranes assessed as Emax for CCL2-stimulated [35S]GTPgammaS binding at 3 nM preincubated for 30 mins followed by [35S]GTPgammaS addition and measured after 90 mins (reference value: 107 +/- 2%); assay type: functional
Target sequence in this assay (P41597 whole entry, looked up): as the sequence (P41597 whole entry) above

[9] = target: T2, C-C chemokine receptor type 5; experiment: Non-competitive insurmountable antagonist activity at human CCR5 expressed in human U2OS cell membranes assessed as Emax for CCL3-stimulated [35S]GTPgammaS binding at 100 nM preincubated for 30 mins followed by [35S]GTPgammaS addition and measured after 90 mins (reference value: 108 +/- 2%); assay type: functional
Target sequence in this assay (P51681 whole entry, looked up): as the sequence (P51681 whole entry, looked up) above

[10] = target: T2, C-C chemokine receptor type 5; experiment: Non-competitive insurmountable antagonist activity at human CCR5 expressed in human U2OS cell membranes assessed as Emax for CCL3-stimulated [35S]GTPgammaS binding at 300 nM preincubated for 30 mins followed by [35S]GTPgammaS addition and measured after 90 mins (reference value: 108 +/- 2%); assay type: functional
Target sequence in this assay (P51681 whole entry, looked up): as above

[11] = target: T2, C-C chemokine receptor type 5; experiment: Non-competitive insurmountable antagonist activity at human CCR5 expressed in human U2OS cell membranes assessed as Emax for CCL3-stimulated [35S]GTPgammaS binding at 30 nM preincubated for 30 mins followed by [35S]GTPgammaS addition and measured after 90 mins (reference value: 108 +/- 2%); assay type: functional
Target sequence in this assay (P51681 whole entry, looked up): as above

[12] = target: T1, C-C chemokine receptor type 2; experiment: Inverse agonist activity at human CCR2 assessed as reduction in [35S]GTPgammaS binding at 1 uM relative to control; assay type: functional; set-up: scale not given: the % may be the effect or the level left
Target sequence in this assay (P41597 whole entry, looked up): as the sequence (P41597 whole entry) above

[13] = target: T1, C-C chemokine receptor type 2; experiment: Antagonist activity at CCR2b in human THP1 cells assessed as inhibition of human MCP1 induced calcium flux by fluo-4 dye based fluorescence assay; assay type: functional, cell-based
Target sequence in this assay (P41597 whole entry): as above

[14] = target: T1, C-C chemokine receptor type 2; experiment: Non-competitive insurmountable antagonist activity at human CCR2 expressed in human U2OS cell membranes assessed as Emax for CCL2-stimulated [35S]GTPgammaS binding at 30 nM preincubated for 30 mins followed by [35S]GTPgammaS addition and measured after 90 mins (reference value: 107 +/- 2%); assay type: functional
Target sequence in this assay (P41597 whole entry, looked up): as the sequence (P41597 whole entry) above

[15] = target: T1, C-C chemokine receptor type 2; experiment: Non-competitive insurmountable antagonist activity at human CCR2 expressed in human U2OS cell membranes assessed as Emax for CCL2-stimulated [35S]GTPgammaS binding at 100 nM preincubated for 30 mins followed by [35S]GTPgammaS addition and measured after 90 mins (reference value: 107 +/- 2%); assay type: functional
Target sequence in this assay (P41597 whole entry, looked up): as the sequence (P41597 whole entry) above

[16] = target: T2, C-C chemokine receptor type 5; experiment: Non-competitive insurmountable antagonist activity at human CCR5 expressed in human U2OS cell membranes assessed as Emax for CCL3-stimulated [35S]GTPgammaS binding at 1000 nM preincubated for 30 mins followed by [35S]GTPgammaS addition and measured after 90 mins (reference value: 108 +/- 2%); assay type: functional
Target sequence in this assay (P51681 whole entry, looked up): as the sequence (P51681 whole entry, looked up) above

Row | SMILES | pKi [1] | inhibition [2] | further results
1 | CC(C)c1[nH]c2nc(N)nn2c(=O)c1Cc1cc(Cl)ccc1Cl | 7.65 | 20% | 
2 | CCCCCc1[nH]c2nc(N)nn2c(=O)c1Cc1cccc(Cl)c1 | 8.14 | 38% | 
3 | Nc1nc2[nH]c(C3CC3)c(Cc3ccc(Br)cc3)c(=O)n2n1 | 8.82 | 14% | 
4 | COc1cccc(Cc2c(C3CC3)[nH]c3nc(N)nn3c2=O)c1 | 7.89 |  | 
5 | COc1ccccc1Cc1c(C2CC2)[nH]c2nc(N)nn2c1=O | 6.98 |  | 
6 | CC[C@@H](c1ccc(F)c(F)c1)n1c(C(=O)OC)c(-c2ccno2)[nH]c1=S |  | < 50% | 
7 | Cc1[nH]c2nc(N)nn2c(=O)c1Cc1cccc(Cl)c1 | 7.76 |  | Ki [1]: 16.6 nM
8 | Nc1nc2[nH]c(C3CC3)c(Cc3ccc(Cl)c(Cl)c3)c(=O)n2n1 | 9.40 | > 70% | IC50 [3]: 214 nM
9 | CC(C)c1[nH]c2nc(N)nn2c(=O)c1Cc1cc(Cl)cc(Cl)c1 | 8.66 | > 70% | IC50 [3]: 324 nM
10 | Cc1ccccc1Cc1c(C2CC2)[nH]c2nc(N)nn2c1=O | 7.80 | 28% | 
11 | Nc1nc2[nH]c(C3CC3)c(Cc3ccc(F)cc3)c(=O)n2n1 | 8.39 | 31% | 
12 | Nc1nc2[nH]c(C3CC3)c(Cc3cccc(I)c3)c(=O)n2n1 | 9.05 | 66% | 
13 | COc1ccc(Cc2c(C3CC3)[nH]c3nc(N)nn3c2=O)cc1 | 7.68 |  | 
14 | CCC(CC)Cc1[nH]c2nc(N)nn2c(=O)c1Cc1cccc(Cl)c1 | 8.19 | 29% | 
15 | Cc1ccc(-c2[nH]c3nc(N)nn3c(=O)c2Cc2cccc(Cl)c2)cc1 | 6.80 |  | Ki [1]: 155 nM
16 | Nc1nc2[nH]c(C3CC3)c(Cc3ccccc3Cl)c(=O)n2n1 | 7.84 | 27% | 
17 | Nc1nc2[nH]c(C3CC3)c(Cc3cccc(C(F)(F)F)c3)c(=O)n2n1 | 8.23 | 36% | Ki [1]: 5.5 nM
18 | Nc1nc2[nH]c(C3CC3)c(Cc3ccc(Cl)cc3)c(=O)n2n1 | 8.74 | 31% | 
19 | Cc1cccc(Cc2c(C3CC3)[nH]c3nc(N)nn3c2=O)c1 | 8.60 | 62% | 
20 | Nc1nc2[nH]c(C3CC3)c(Cc3ccccc3)c(=O)n2n1 | 8.23 | 35% | Ki [1]: 5.37 nM
21 | Nc1nc2[nH]c(C3CC3)c(Cc3cccc(F)c3)c(=O)n2n1 | 8.47 | 43% | 

Row | SMILES | pKi [1] | inhibition [2] | further results
22 | CC(C)c1[nH]c2nc(N)nn2c(=O)c1Cc1ccc(Cl)c(Br)c1 | 9.40 | > 70% | IC50 [3]: 112 nM; pIC50 [4]: 8.40; Ratio IC50 [5]: 29; Emax [6]: 33%; Emax [7]: 72%; Emax [8]: 51%; Emax [9]: 58%; Emax [10]: 35%; Emax [11]: 81%; Activity [12]: 7 to 8%
23 | Nc1nc2[nH]c(C3CC3)c(Cc3cccc(Cl)c3)c(=O)n2n1 | 8.89 | > 70% | pIC50 [13]: 7.70 to 7.80; IC50 [3]: 575 nM; pIC50 [4]: 8.00
24 | CCCCCCc1[nH]c2nc(N)nn2c(=O)c1Cc1cccc(Cl)c1 | 7.66 |  | 
25 | Nc1nc2[nH]c(CCc3ccccc3)c(Cc3cccc(Cl)c3)c(=O)n2n1 | 7.28 |  | Ki [1]: 51.3 nM
26 | Cc1nc2[nH]c(C3CC3)c(Cc3cccc(Cl)c3)c(=O)n2n1 | 8.46 | 35% | 
27 | O=c1c(Cc2cccc(Cl)c2)c(C2CC2)[nH]c2ncnn12 | 8.77 | 60% | 
28 | Nc1nc2[nH]c(C3CC3)c(Cc3cccc(Br)c3)c(=O)n2n1 | 9.05 | 60% | Ki [1]: 0.832 nM
29 | CC(=O)C1=C(O)C(=O)N(c2ccc(Cl)cc2F)[C@@H]1C1CCCCC1 |  | < 50% | pIC50 [3]: 6.15
30 | CCCCCCCc1[nH]c2nc(N)nn2c(=O)c1Cc1cccc(Cl)c1 | 6.75 |  | Ki [1]: 174 nM
31 | Cc1ccc(Cc2c(C3CC3)[nH]c3nc(N)nn3c2=O)cc1 | 8.46 |  | 
32 | CCCCc1[nH]c2nc(N)nn2c(=O)c1Cc1cccc(Cl)c1 | 8.64 | > 70% | IC50 [3]: 513 nM
33 | CC(C)c1[nH]c2nc(N)nn2c(=O)c1Cc1cccc(Cl)c1Cl | 8.80 | > 70% | IC50 [3]: 81.3 nM; pIC50 [4]: 7.68; Ratio IC50 [5]: 4; Emax [6]: 91%; Emax [14]: 75%; Emax [15]: 50%; Emax [9]: 79%; Emax [10]: 56%; Emax [16]: 25%; Activity [12]: 7 to 8%
34 | Nc1nc2[nH]c(-c3ccccc3)c(Cc3cccc(Cl)c3)c(=O)n2n1 | 7.57 |  | 
35 | CC(C)c1[nH]c2nc(N)nn2c(=O)c1Cc1cc(Br)cc(Br)c1 | 8.68 | 64% | 
36 | CC(C)c1[nH]c2nc(N)nn2c(=O)c1Cc1cccc(Cl)c1 | 8.72 | > 70% | IC50 [3]: 275 nM
37 | CCc1[nH]c2nc(N)nn2c(=O)c1Cc1cccc(Cl)c1 | 8.40 | 29% | 
38 | Cc1ccc(-c2ccc3c(c2)C=C(C(=O)Nc2ccc(C[N+](C)(C)C4CCOCC4)cc2)CCC3)cc1 |  | Active | pIC50 [3]: 8.22
39 | Nc1nc2[nH]c(C3CCCC3)c(Cc3cccc(Cl)c3)c(=O)n2n1 | 8.80 | > 70% | IC50 [3]: 372 nM
40 | O=C(O)c1ccccc1Oc1ccc(Cl)cc1NS(=O)(=O)c1ccc(Cl)c(Cl)c1 |  | < 50% | 
41 | CCCc1[nH]c2nc(N)nn2c(=O)c1Cc1cccc(Cl)c1 | 8.44 | 64% | Ki [1]: 3.47 nM
42 | CC(C)c1[nH]c2nc(N)nn2c(=O)c1Cc1ccc(Cl)c(Cl)c1 | 9.22 | > 70% | IC50 [3]: 123 nM

— ChEMBL document CHEMBL4321857, “Synthesis and Pharmacological Evaluation of Triazolopyrimidinone Derivatives as Noncompetitive, Intracellular Antagonists for CC Chemokine Receptors 2 and 5” (J Med Chem, 2019)
